{
  "source": "ChEMBL document CHEMBL1148118",
  "about": "“Immunomodulatory proanthocyanidins from Ecdysanthera utilis” (J Nat Prod, 2002)",
  "format_in_all_cases": "functional, cell-based",
  "key": {"[1]": {"tested_on": "PBMC", "assay": "Immunomodulatory activity in PHA-stimulated human PBMC assessed as inhibition of IL2 production after 3 days by enzyme immuno assay", "in_short": "(§1)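 Human PBMC isolated by Ficoll-Hypaque density gradient, resuspended in RPMI-1640 with 2% FCS and penicillin/streptomycin. 2 × 10^5 cells/well cultured with PHA (5 µg/mL) plus 0, 6, 12.5, 25, 50 or 100 µM compound for 3 days. IL-2 and IFN-γ measured in the supernatants by EIA. Each point is the mean of three independent experiments.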"}, "[2]": {"tested_on": "PBMC", "assay": "Immunomodulatory activity in PHA-stimulated human PBMC assessed as inhibition of IFN-gamma production after 3 days by enzyme immuno assay", "in_short": "as §1"}, "[3]": {"tested_on": "PBMC", "assay": "Inhibition of PHA-stimulated human PBMC proliferation assessed as [3H]thymidine uptake after 3 days by scintillation counting", "in_short": "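Ficoll-Hypaque-isolated human PBMC at 2 × 10^6 cells/mL in RPMI-1640 with 2% FCS, 100 µL/well, with or without 5 µg/mL PHA plus test compound. Incubated 3 days at 37 °C in 5% CO2. 3H-thymidine (1 µCi/well) was then added for 16 h, and cells were harvested onto glass-fiber filters for scintillation counting. % inhibition = (control CPM − treated CPM)/control CPM × 100. DMSO 0.1% vehicle.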"}},
  "note": "Activity calls are given as the source filed them. No cut-off for these calls is given here.",
  "data": [
    {"smiles": "Oc1cc(O)c2c(c1)O[C@@]1(c3ccc(O)c(O)c3)Oc3cc(O)c4c(c3[C@@H]2[C@H]1O)O[C@H](c1ccc(O)c(O)c1)[C@@H](O)C4", "note": "[PROANTHOCYANIDIN A1]", "values": [
      {"measurement": "Activity", "setting": "[1]", "result": "Dose-dependent effect"},
      {"measurement": "IC50", "setting": "[1]; 72 h", "result": 25, "unit": "µM"},
      {"measurement": "Activity", "setting": "[2]", "result": "Dose-dependent effect"},
      {"measurement": "IC50", "setting": "[2]; 72 h", "result": 5.1, "unit": "µM"},
      {"measurement": "IC50", "setting": "[3]", "result": 30.6, "unit": "µM"}
    ]},
    {"smiles": "Oc1cc(O)c2c(c1)O[C@H](c1ccc(O)c(O)c1)[C@H](O)[C@H]2c1c(O)cc(O)c2c1O[C@@]1(c3ccc(O)c(O)c3)Oc3cc(O)c4c(c3[C@@H]2[C@H]1O)O[C@H](c1ccc(O)c(O)c1)[C@H](O)[C@@H]4c1c(O)cc(O)c2c1O[C@H](c1ccc(O)c(O)c1)[C@H](O)C2", "values": [
      {"measurement": "Activity", "setting": "[3]", "result": "inactive"}
    ]},
    {"smiles": "Oc1cc(O)c2c(c1)O[C@@]1(c3ccc(O)c(O)c3)Oc3cc(O)c4c(c3[C@@H]2[C@H]1O)O[C@H](c1ccc(O)c(O)c1)[C@H](O)[C@@H]4c1c(O)cc(O)c2c1O[C@H](c1ccc(O)c(O)c1)[C@H](O)C2", "values": [
      {"measurement": "Activity", "setting": "[3]", "result": "inactive"}
    ]},
    {"smiles": "Oc1cc(O)c2c(c1)O[C@H](c1ccc(O)c(O)c1)[C@H](O)C2", "values": [
      {"measurement": "Activity", "setting": "[3]", "result": "inactive"}
    ]},
    {"smiles": "Oc1cc(O)c2c(c1)O[C@H](c1ccc(O)c(O)c1)[C@H](O)[C@H]2c1c(O)cc(O)c2c1O[C@H](c1ccc(O)c(O)c1)[C@H](O)C2", "values": [
      {"measurement": "Activity", "setting": "[3]", "result": "inactive"}
    ]},
    {"smiles": "Oc1cc(O)c2c(c1)O[C@@]1(c3ccc(O)c(O)c3)Oc3cc(O)c4c(c3[C@@H]2[C@H]1O)O[C@@]1(c2ccc(O)c(O)c2)Oc2cc(O)c3c(c2[C@@H]4[C@@H]1O)O[C@H](c1ccc(O)c(O)c1)[C@H](O)C3", "values": [
      {"measurement": "Activity", "setting": "[3]", "result": "inactive"}
    ]},
    {"smiles": "Oc1cc(O)c2c(c1)O[C@@]1(c3ccc(O)c(O)c3)Oc3cc(O)c4c(c3[C@@H]2[C@H]1O)O[C@H](c1ccc(O)c(O)c1)[C@H](O)C4", "values": [
      {"measurement": "Activity", "setting": "[3]", "result": "inactive"}
    ]}
  ]
}
